Bioassay records: PubChem, Johns Hopkins Ion Channel Center
Compounds with a hit are over-represented: about 2.3% of the library has one in this group of screens.
TRPC4 PAM – allosterically enhances the mouse TRPC4 cation channel. B-score at 10 µM. HEK293 TRPC4beta/mu-opioid, DAMGO EC20, Fluo-4 Ca2+ flux; stronger effect = higher value. Q9QUQ5. 310,000 compounds, 0.42% hits. AID 2227;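 active = B-score of calcium response area above 5 SD of library B-scores, with initial fluorescence ratio within 5 SD of library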;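 also: B-score of integrated fluorescence ratio over time as area under calcium response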
TRPC4 block – blocks the mouse TRPC4 cation channel; Q9QUQ5; HEK293 TRPC4beta/mu-opioid, DAMGO-evoked Fluo4 calcium flux; stronger effect = lower value; B-score at 10 µM; 300,000 compounds, 0.39% hits; AID 2247;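 active = B-score over 3 SD under the library average, no early fluorescence shift, positive overall ratio signal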
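System: stable TRPC4beta/mu-opioid receptor HEK293 cells; Dosing: single-point compound dosing; Measured by: Fluo4 Ca2+ flux fluorescence; Read-out basis: per-well B score of integrated baseline-normalized Fluo4 ratio.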
TRPC6 inh – blocks the mouse TRPC6 cation channel | Q61143 | HEK293-TRPC6, membrane potential dye, ACh-evoked depolarization; stronger effect = lower value | B-score at 10 µM | 310,000 compounds, 1.1% hits | AID 2553;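 active = B-score under library mean minus 3 SD, initial fluorescence not abnormally high, positive integrated signal ratio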;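 also: B-score derived from integrated fluorescence ratio over the kinetic read; more negative B-score means stronger inhibition of depolarization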
TRPC4 agonist – activators of mouse TRPC4 channel. HEK293 TRPC4beta/mu-opioid, Fluo4 calcium fluorescence; stronger effect = higher value. B-score at 10 µM. 310,000 compounds, 0.49% hits. AID 2237;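 active = B-score above 5 SD of library B-scores, and initial fluorescence ratio not above library mean plus 5 SD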;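 also: positive B-score marks a calcium rise read as TRPC4 activation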
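system = HEK293 cells stably co-expressing mouse TRPC4beta and mu-opioid receptor | schedule = Fluo4 dye loading 45 min at room temperature, 110 s recording | measure = B-scored integrated calcium fluorescence ratio | signal = Fluo4 calcium-sensitive dye fluorescence, kinetic, 1 Hz baseline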
TRPC6 activator – activators of mouse TRPC6 channel; HEK293-TRPC6 membrane potential dye fluorescence; stronger effect = higher value; B-score at 10 µM; 310,000 compounds, 0.13% hits; AID 2550;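 active = B-score of the integrated fluorescence ratio above library mean plus 3 SD, and starting fluorescence ratio within library mean plus 5 SD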;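 also: higher score means more depolarization so channel activation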
* = called active by the depositor; i = inactive.

SMILES	TRPC4 PAM	TRPC4 block	TRPC6 inh	TRPC4 agonist	TRPC6 activator
COc1ccc(CCNc2nc(C)nc3c2oc2ccccc23)cc1OC	i	i	i	i	i
CCN(CC)CCCN1CC(O)=C(c2nc3ccccc3s2)C1=N	12*	i	i	i	i
CC1(C)NC(=O)NC2(C)NC(=O)NC(C)(C)C12 (stereo unspecified)	i	i	i	i	i
Cc1cc(Cl)cc2c1NC(=O)[C@]21[C@@H]2C(=O)N(Cc3ccccc3)C(=O)[C@@H]2[C@@H]2CCCN21	i	i	i	50*	i
Cc1oc(-c2ccccc2Cl)nc1CS(=O)CC(=O)NCCCN1CC(C)CC(C)C1 (stereo unspecified)	i	i	i	95*	i
CC(=O)c1c(C)[nH]c(C(=O)CN2C(=O)NC(C)(c3ccc(C)cc3)C2=O)c1C (stereo unspecified)	i	i	i	44*	i
COCCN(Cc1ccc(F)cc1)C(=O)c1cc2ccccc2oc1=O	i	i	i	i	i
O=C(CSc1nnc(CNC(=O)c2ccco2)o1)Nc1cccc(Cl)c1	i	i	i	i	i
OC(CNCC1CCCO1)Cn1c2ccc(Cl)cc2c2cc(Cl)ccc21 (stereo unspecified)	i	i	i	i	i
Fc1ccccc1COc1ccc(Br)cc1CNCC1CCCO1 (stereo unspecified)	i	-6*	i	i	i
CCCCCn1c(=O)[nH]c2cc(C(=O)NCCN(CC)CC)ccc2c1=O	14*	i	i	i	i
CCC(C)C(NC(=O)c1ccccc1NC(=O)c1ccc(OC)cc1)C(=O)NCc1ccco1 (stereo unspecified)	i	i	i	i	i
C#CCCOC(=O)N1C2=NC(C(=O)OC)=C(C(=O)OC)[C@@H]3N(Cc4ccccc4)c4ccccc4[C@]23C[C@H]1C(=O)OC	10*	i	i	i	i
NC1=NC2(CCN(Cc3ccccc3)CC2)n2c(nc3ccccc32)N1	i	i	i	87*	i
COc1ccccc1N1CCN(C2CCCN(Cc3ccccc3OCCO)C2)CC1 (stereo unspecified)	12*	i	i	i	i
COc1ccc(/C=N/NC(=O)C(O)(c2ccccc2)c2ccccc2)cc1OC	i	i	i	i	i
Cc1cc(C)c(S(=O)(=O)c2ccccc2C)c(OCC(C)(C)C)n1	i	-6*	i	i	i
CN1CCN(c2ccc(NC(=O)COc3cccc4ccccc34)cc2)CC1	i	i	i	177*	i
COc1ccccc1OCC(=O)Nc1ccc(Cl)cc1	i	-7*	i	i	i
COc1cc(-c2noc(C)c2-c2ccc(N(C)C)nc2)cc(OC)c1OC	i	i	i	66*	i
CS(=O)(=O)N(CC(=O)N1CCN(Cc2ccccc2)CC1)c1ccccc1Br	i	i	i	i	i
O=C(Nc1cc(SCCO)cc([N+](=O)[O-])c1)c1ccc(Br)o1	i	-5*	i	i	i
Cc1ccc(NC(=O)CSc2ccc3nnc(CCNC(=O)c4ccccc4)n3n2)c(C)c1	i	i	i	i	i
COc1ccc(N2CCN(c3cc(C)c4cccc(C)c4n3)CC2)cc1	i	i	i	i	i
Cc1cc(C)c2c(=O)n(CC(=O)NCCCN3CCOCC3)sc2n1	i	i	i	i	i
SMILES	TRPC4 PAM	TRPC4 block	TRPC6 inh	TRPC4 agonist	TRPC6 activator
CCCCC1CCC(C(=O)OC(C)C(=O)Nc2ccc(NC(C)=O)cc2)CC1 (stereo unspecified)	i	i	i	i	i
CCCc1nc2nc(C)c(NS(=O)(=O)c3ccc(C4CCCCC4)cc3)c(=O)n2[nH]1	i	i	i	i	i
CS(=O)(=O)NCCNc1ccc(Cl)cc1[N+](=O)[O-]	i	i	i	i	i
C/C(CCc1oc2ccc(Cl)cc2c1-c1ccc(C)o1)=N\O	i	i	i	i	i
CC1=NN(c2ccccc2)C(=O)/C1=C/c1c(O)n(-c2ccc(F)c(Cl)c2)[nH]c1=O	i	-8*	i	i	i
COC(=O)c1[nH]c2ccc(Br)cc2c1NC(=O)CN1CCCc2ccccc21	i	i	i	i	i
O=C(O)CCNc1nc(-c2ccccc2)c2cc(Br)ccc2n1	16*	i	i	i	i
Cn1ncc(C#N)c1/N=C/N(Cc1ccccc1)Cc1ccccc1	16*	i	i	i	i
COC(=O)c1sc(N2C(=O)C(O)=C(C(=O)c3ccc(C)o3)C2c2cc(OC)ccc2OC)nc1C (stereo unspecified)	i	i	i	i	i
COc1cccc(OC)c1OCCCc1c(C)n[nH]c1C	i	i	i	i	i
CC(C)(c1ccccc1)c1ccc(OCCCNCCO)cc1	i	-6*	i	i	i
CCC(c1nnnn1C1CCCC1)N1CCN(c2cccc(OC)c2)CC1 (stereo unspecified)	i	i	i	i	i
CN1/C(=C\C(=O)C[n+]2ccc3ccccc3c2)C(C)(C)c2ccccc21	i	-6*	i	i	i
CCCCNCC1C(Oc2ccc(Cl)cc2)C(=O)N1c1ccccc1C (stereo unspecified)	i	-6*	i	i	i
O=C(COc1coc(CN2CCc3ccccc3C2)cc1=O)Nc1cccc(Cl)c1	i	i	i	i	i
CC1CCC2C(=O)N(c3ccc(NC4CCN(Cc5ccccc5)CC4)c([N+](=O)[O-])c3)C(=O)C2C1 (stereo unspecified)	i	i	i	72*	i
